Source: ChEMBL document CHEMBL3769315 (J Med Chem, 2016)
Converted amounts (≈) assume the structure as drawn.

Key:
[1] = AUCinfinity in CD-1 mouse plasma at 50 mg/kg, ip after 24 hrs by UPLC-MS/MS analysis; assay type: ADME, organism-based; set-up: dose 50 mg/kg, route intraperitoneal, time infinity
[2] = test system: Hepatitis C virus; assay: Antiviral activity against HCV genotype 1a pseudoparticle infected in human Huh7.5.1 cells assessed as inhibition of virus entry at 10 uM after 4 hrs by luciferase reporter gene assay; assay type: functional, Hepacivirus hominis; settings: subtype 1a, Huh-7, 4 h
[3] = test system: Murine leukemia virus; assay: Antiviral activity against Murine leukemia virus pseudoparticle infected in human Huh7.5.1 cells at 10 uM after 4 hrs by luciferase reporter gene assay; assay type: functional; settings: Huh-7, 4 h
[4] = test system: Hepatitis C virus; assay: Antiviral activity against HCV genotype 2a assessed as inhibition of RNA replication at 10 uM by cell-based replicon assay; assay type: functional, Hepacivirus hominis
Outline: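 GT 2a subgenomic replicon cells were plated at 10^4/well and incubated overnight. They were then treated with compound (10 μM, or 3.2 or 1 μM for some compounds) for 48 h. Luciferase activity was read and expressed as % of DMSO.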

[5] = test system: Hepatitis C virus; assay: microbe, parasite or virus in culture; assay type: functional, Hepacivirus hominis; settings: Huh-7, 48 h
[6] = test system: HepG2; assay: Cytotoxicity against human HepG2 cells assessed as ATP level by luminescence analysis
[7] = target: histamine H1 receptor (Homo sapiens, UniProt P35367); assay: in vitro; settings: PathHunter cells
[8] = test system: Hepatocyte; settings: human, hepatocytes
[9] = Cmax in CD-1 mouse liver at 50 mg/kg, ip after 24 hrs by UPLC-MS/MS analysis; assay type: ADME, organism-based; set-up: dose 50 mg/kg, route intraperitoneal
[10] = test system: Hepatitis C virus; assay: microbe, parasite or virus in culture; assay type: functional, organism-based, Hepacivirus hominis; settings: JFH-1, Huh-7.5.1, 48 h
[11] = Cytotoxicity against human Huh7.5.1 cells assessed as ATP level by luminescence analysis; settings: huh-7
[12] = AUClast in CD-1 mouse liver at 50 mg/kg, ip after 24 hrs by UPLC-MS/MS analysis; assay type: ADME, organism-based; set-up: dose 50 mg/kg, time < 24 hr, route intraperitoneal
[13] = Solubility of compound in phosphate buffer at pH 7.4
[14] = test system: Hepatitis C virus; assay: Antiviral activity against HCV genotype 1b pseudoparticle infected in human Huh7.5.1 cells assessed as inhibition of virus entry at 10 uM after 4 hrs by luciferase reporter gene assay; assay type: functional, Hepacivirus hominis; settings: Huh-7, 4 h
[15] = test system: Vesicular stomatitis virus; assay: Antiviral activity against Vesicular stomatitis virus G pseudoparticle infected in human Huh7.5.1 cells at 10 uM after 4 hrs by luciferase reporter gene assay; assay type: functional; settings: Huh-7, 4 h
[16] = test system: Vaccinia virus; assay: microbe, parasite or virus in culture; settings: Orthopoxvirus vaccinia
[17] = test system: Human betaherpesvirus 5; assay: microbe, parasite or virus in culture
[18] = test system: Tacaribe virus; assay: microbe, parasite or virus in culture; settings: Mammarenavirus tacaribeense
[19] = test system: Respiratory syncytial virus; assay: microbe, parasite or virus in culture; settings: human respiratory syncytial virus
[20] = test system: SARS-CoV; assay: microbe, parasite or virus in culture; settings: Severe acute respiratory syndrome-related coronavirus
[21] = test system: Influenza A virus; assay: microbe, parasite or virus in culture; settings: H1N1
[22] = test system: Rift Valley fever virus; assay: microbe, parasite or virus in culture
[23] = test system: Venezuelan equine encephalitis virus; assay: microbe, parasite or virus in culture
[24] = test system: Human alphaherpesvirus 1; assay: microbe, parasite or virus in culture
[25] = test system: Hepatitis B virus; assay: microbe, parasite or virus in culture
[26] = test system: Dengue virus; assay: microbe, parasite or virus in culture
[27] = test system: Hepatitis C virus; assay: microbe, parasite or virus in culture
[28] = test system: Poliovirus 3; assay: microbe, parasite or virus in culture; settings: Enterovirus C
[29] = (§1) Half life of compound in CD-1 mouse liver at 10 mg/kg, ip by UPLC-MS/MS analysis; assay type: ADME, organism-based; settings: CD-1, mouse, liver
Outline: (§2)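 Male CD-1 mice (~35 g) got a single i.p. dose of 10 mg/kg, prepared fresh at 2 mg/mL in 10% PEG300 / 90% of 30% HP-β-CD in water. Drug was measured by UPLC-MS/MS. Parameters came from noncompartmental analysis, with AUC by the linear trapezoidal method and liver/plasma ratios taken.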

[30] = test system: Murine leukemia virus; assay: Antiviral activity against Murine leukemia virus pseudoparticle infected in human Huh7.5.1 cells at 3.2 uM after 4 hrs by luciferase reporter gene assay; assay type: functional; settings: Huh-7, 4 h
Outline: (§3)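 Huh7.5.1 cells seeded at 10^4 cells/well, cultured overnight, then infected for 4 h with pseudoparticles (HCVpp GT 1a or 1b, MLVpp, VSV-Gpp) while compound was present. Cells were washed and cultured 48 h, then a luciferase read-out was taken. Values are expressed as % of DMSO control. Cyclosporin A 10 μM and bafilomycin A1 10 nM were run in parallel.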

[31] = Selectivity index, ratio of CC50 for human Huh7.5.1 cells infected with HCV JFH-1 virus to EC50 for HCV JFH-1 virus
[32] = test system: Hepatitis C virus; assay: Antiviral activity against HCV genotype 1b pseudoparticle infected in human Huh7.5.1 cells assessed as inhibition of virus entry at 3.2 uM after 4 hrs by luciferase reporter gene assay; assay type: functional, Hepacivirus hominis; settings: Huh-7, 4 h; outline: as §3
[33] = test system: Hepatitis C virus; assay: Antiviral activity against HCV genotype 1a pseudoparticle infected in human Huh7.5.1 cells assessed as inhibition of virus entry at 3.2 uM after 4 hrs by luciferase reporter gene assay; assay type: functional, Hepacivirus hominis; settings: subtype 1a, Huh-7, 4 h; outline: as §3
[34] = test system: Hepatitis C virus; assay: Antiviral activity against HCV genotype 2a assessed as inhibition of RNA replication at 3.2 uM by cell-based replicon assay; assay type: functional, Hepacivirus hominis
Outline: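 GT 2a subgenomic HCV replicon cells were seeded at 10^4 cells/well and incubated overnight. They were then exposed to compound for 48 h, and replication was read by luciferase activity. Results are given as % of DMSO control.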

[35] = test system: Hepatitis C virus; assay: Antiviral activity against single rounded infectious HCV infected in human Huh7.5.1 cells assessed as viral level at 3.2 uM after 48 hrs by luciferase reporter gene assay; assay type: functional, Hepacivirus hominis; settings: Huh-7, 48 h
Outline: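 Huh7.5.1 cells (10^4 cells/well, overnight) were infected with single-round infectious HCV (HCVsc) in the presence of compound. Viral level was measured by luciferase after 48 h and expressed as % of DMSO control. The assay reports inhibition of early stages before assembly.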

[36] = test system: Vesicular stomatitis virus; assay: Antiviral activity against Vesicular stomatitis virus G pseudoparticle infected in human Huh7.5.1 cells at 3.2 uM after 4 hrs by luciferase reporter gene assay; assay type: functional; settings: Huh-7, 4 h; outline: as §3
[37] = Cmax in CD-1 mouse liver at 10 mg/kg, ip after 24 hrs by UPLC-MS/MS analysis; assay type: ADME, organism-based; set-up: dose 10 mg/kg, route intraperitoneal; outline: as §2
[38] = (§4) Metabolic stability in rat liver microsomes assessed as half life by LC-MS/MS analysis in presence of NADPH
[39] = test system: Liver microsome; assay: as §4
[40] = Metabolic stability in mouse liver microsomes assessed as half life by LC-MS/MS analysis in presence of NADPH
[41] = test system: Liver microsome; assay: (§5) Metabolic stability in human liver microsomes assessed as half life by LC-MS/MS analysis in presence of NADPH
[42] = as §5
[43] = test system: Liver; assay: as §1; assay type: ADME, organism-based; settings: mouse, in vivo; outline: as §2
[44] = test system: Mus musculus; assay: Hepatotoxicity in CD-1 mouse serum assessed as ALT level at 10 mg/kg, ip by UPLC-MS/MS analysis; assay type: toxicity, organism-based; settings: in vivo
Outline: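 ALT was measured in serum from the mouse PK study: male CD-1 mice, single 10 mg/kg i.p. dose in 10% PEG300 / 90% of 30% HP-β-CD, samples from 0.083 to 24 h. A vehicle-only dosing group served as control. Individual mice were plotted, with mean ± SEM.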

[45] = in vitro; settings: human, Huh7.5.1 cells and HepG2 cells

histamine H1 receptor, sequence (P35367 whole entry): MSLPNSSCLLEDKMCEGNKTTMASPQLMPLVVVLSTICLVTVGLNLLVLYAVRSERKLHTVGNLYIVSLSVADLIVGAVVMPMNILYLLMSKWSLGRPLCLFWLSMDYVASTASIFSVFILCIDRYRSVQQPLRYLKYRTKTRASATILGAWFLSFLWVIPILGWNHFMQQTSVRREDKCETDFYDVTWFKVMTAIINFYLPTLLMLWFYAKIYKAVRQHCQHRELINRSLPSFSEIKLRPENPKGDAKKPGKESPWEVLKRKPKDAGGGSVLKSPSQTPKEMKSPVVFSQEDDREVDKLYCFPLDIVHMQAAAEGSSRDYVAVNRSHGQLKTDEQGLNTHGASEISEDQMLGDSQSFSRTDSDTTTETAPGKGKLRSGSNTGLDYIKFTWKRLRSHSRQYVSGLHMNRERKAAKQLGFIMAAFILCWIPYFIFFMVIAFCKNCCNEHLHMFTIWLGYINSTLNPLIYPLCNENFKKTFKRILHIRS

Structure (SMILES) | inhibition at 10 µM [2] | inhibition at 10 µM [3] | inhibition at 10 µM [4] | inhibition at 10 µM [5] | CC50 [6] | inhibition at 2 h, 0.01 µM [7] | EC50 [10] | CC50 [11] | solubility kinetic [13] | inhibition at 10 µM [14] | inhibition at 10 µM [15] | selectivity ratio [31] | t1/2 [39] | t1/2 [40] | t1/2 [41] | other results
CN1CCN([C@@H](c2ccccc2)c2ccc(Cl)cc2)CC1 | 107% | 103% | 101% | 2.1% | 32.3 µM | 49.5% | 0.24 µM | 33.4 µM | 29.3 µg/mL (≈ 97.4 µM) | 116% | 120% |  |  |  |  | AUC(0-inf) [1]: 48.9 µM·h; CC50 [8]: > 31.6 µM; Cmax [9]: 436 µM; AUC(0-t) at 24 h [12]: 1310 µM·h
CCN1CCN([C@@H](c2ccccc2)c2ccc(Cl)cc2)CC1 |  |  |  | 2% | 68.9 µM | 60.7% |  | 40 µM | 12.3 µg/mL (≈ 39.1 µM) |  |  |  |  |  |  | EC50 [16]: ≥ 1 µM; EC50 [17]: ≥ 1 µM; EC50 [18]: ≥ 1 µM; EC50 [19]: ≥ 1 µM; EC50 [20]: ≥ 1 µM; EC50 [21]: ≥ 1 µM; EC50 [22]: ≥ 1 µM; EC50 [23]: ≥ 1 µM; EC50 [24]: ≥ 1 µM; EC50 [25]: ≥ 1 µM; EC50 [26]: ≥ 1 µM; EC50 [27]: ≥ 1 µM; EC50 [28]: ≥ 1 µM
Clc1ccc([C@H](c2ccccc2)N2CCNCC2)cc1 |  |  |  |  |  | 88.1% | 0.032 µM | 9.31 µM | 30.3 µg/mL (≈ 106 µM) |  |  | 333 |  |  |  | half-life [29]: 282 min; inhibition at 3.2 µM [30]: 57.5%; CC50 [8]: 9.01 µM; inhibition at 3.2 µM [32]: 66.3%; inhibition at 3.2 µM [33]: 98.8%; inhibition at 3.2 µM [34]: 61.6%; inhibition at 3.2 µM [35]: 28.1%; inhibition at 3.2 µM [36]: 51.9%; Cmax [37]: 216 µM
CCN1CCN([C@H](c2ccccc2)c2ccc(Cl)cc2)CC1 |  |  |  |  |  |  |  | 37.9 µM |  |  |  |  |  |  |  | half-life [38]: 132 min
OCCOCCN1CCN(C(c2ccc(Cl)cc2)c2ccc(Cl)cc2)CC1 | 71.7% | 108% | 98.8% | 1.8% |  | 23.7% |  |  | 44.5 µg/mL (≈ 109 µM) | 80.8% | 109% |  | 13.7 min | 10 min | > 30 min | 
CCN1CCN(C(c2ccc(Cl)cc2)c2ccc(Cl)cc2)CC1 | 76.6% | 96.5% | 128% | 10.1% | 56 µM | 31.7% |  |  | 17.7 µg/mL (≈ 50.7 µM) | 108% | 110% |  | 2.2 min | 12.6 min |  | half-life [42]: 30 min
[2H]C([2H])([2H])CN1CCN([C@H](c2ccccc2)c2ccc(Cl)cc2)CC1 |  |  |  |  |  |  |  | 81.5 µM |  |  |  |  |  |  |  | half-life [38]: 174 min
CN1CCN(C(c2ccc(Cl)cc2)c2ccc(Cl)cc2)CC1 | 76.2% | 116% | 112% | 12.4% |  | 18.5% |  |  | > 49 µg/mL | 91.9% | 119% |  | 26 min | 91 min | > 120 min | t1/2 [43]: 510 min; Activity [44]: 80 U/L
NCCOCCN1CCN(C(c2ccccc2)c2ccc(Cl)cc2)CC1 (racemic) |  |  |  | 6.9% | 6.17 µM | 21.5% | 0.0072 µM | 8.18 µM | 44.3 µg/mL (≈ 118 µM) |  |  |  | 12.2 min | 25 min | 26.3 min | inhibition at 3.2 µM [30]: 107%; CC50 [8]: 8.98 µM; selectivity ratio [45]: < 1.8; inhibition at 3.2 µM [32]: 37.2%; inhibition at 3.2 µM [33]: 19.4%; inhibition at 3.2 µM [34]: 149%; inhibition at 3.2 µM [35]: 6.9%; inhibition at 3.2 µM [36]: 93.1%
CC(=O)NCCOCCOCCOCCOCCN1CCN(C(c2ccccc2)c2ccc(Cl)cc2)CC1 (racemic) |  |  |  |  |  |  | 0.17 µM | > 100 µM |  |  |  | > 588 |  |  |  | 
NCCOCCOCCOCCOCCN1CCN(C(c2ccccc2)c2ccc(Cl)cc2)CC1 (racemic) | 95.8% | 117% | 63.6% | 1.4% | 12.6 µM | 54.1% |  | 12.2 µM | 46 µg/mL (≈ 90.9 µM) | 91.7% | 99.8% |  | 11.7 min | 29.1 min | 26.2 min | 
CN1CCN(C(c2ccccc2)c2ccc(Cl)cc2)CC1 (racemic) [CHLORCYCLIZINE] | 92.5% | 124% | 102% | 24.9% |  | 16% | 0.44 µM | 49.8 µM |  | 120% | 105% |  | 4.6 min | 36 min | 113 min | 
CN1CCCN(C(c2ccccc2)c2ccc(Cl)cc2)CC1 (racemic) [HOMOCHLORCYCLIZINE] |  |  |  |  |  |  | 0.057 µM | 12.8 µM |  |  |  | 225 |  |  |  | 
OCCOCCN1CCN(C(c2ccccc2)c2ccc(Cl)cc2)CC1 (racemic) [HYDROXYZINE] |  |  |  |  |  |  | 0.032 µM | 42.6 µM |  |  |  | 1330 |  |  |  | 
Clc1ccc(C(c2ccccc2)N2CCNCC2)cc1 (racemic) [NORCHLORCYCLIZINE] |  |  |  |  |  |  | 0.035 µM | 10.4 µM |  |  |  | 297 |  |  |  | 
